According to publication PMC7744997 (Clinical Infectious Diseases: An Official Publication of …, 2020):

Experiment: Laboratory safety in RSV-infected infants
Format: in vivo, human
How it was run: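 Clinical laboratory tests were run in RSV-infected infants (>1 to ≤24 months) given oral drug or placebo once daily for 7 days. Abnormalities were graded with the DMID Pediatric Toxicity Tables (November 2007 version). Patients were followed for 28 days after randomisation.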

## CS(=O)(=O)CCCn1c(Cn2c(=O)n(CC(F)(F)F)c3ccncc32)cc2cc(Cl)ccc21 [JNJ-53718678]
All cohorts, n=37
  Hemoglobin Grade 1 (treatment-emergent worst toxicity grade): 2 (5) no. (%)
  Hemoglobin Grade 2 (treatment-emergent worst toxicity grade): 1 (3) no. (%)
  Hyperkalemia Grade 1 (treatment-emergent worst toxicity grade): 10 (27) no. (%)
  Hyperkalemia Grade 2 (treatment-emergent worst toxicity grade): 2 (5) no. (%)
  Hypoglycemia Grade 1 (treatment-emergent worst toxicity grade): 3 (8) no. (%)
  Hyponatremia Grade 2 (treatment-emergent worst toxicity grade): 3 (8) no. (%)
All, n=26
  Eosinophils/leukocytes: Above (treatment-emergent nongraded abnormality): 7 (27) no. (%)
  Eosinophils/leukocytes: Below (treatment-emergent nongraded abnormality): 1 (4) no. (%)
  Lymphocytes/leukocytes: Above (treatment-emergent nongraded abnormality): 6 (23) no. (%)
  Lymphocytes/leukocytes: Below (treatment-emergent nongraded abnormality): 1 (4) no. (%)
  Monocytes/leukocytes: Above (treatment-emergent nongraded abnormality): 5 (19) no. (%)
  Monocytes/leukocytes: Below (treatment-emergent nongraded abnormality): 3 (12) no. (%)
  Neutrophils/leukocytes: Above (treatment-emergent nongraded abnormality): 1 (4) no. (%)
  Neutrophils/leukocytes: Below (treatment-emergent nongraded abnormality): 6 (23) no. (%)
All, n=33
  Urea: Above (treatment-emergent nongraded abnormality): 1 (3) no. (%)
  Urea: Below (treatment-emergent nongraded abnormality): 5 (15) no. (%)
All, n=35
  Bicarbonate: Above (treatment-emergent nongraded abnormality): 3 (9) no. (%)
  Bicarbonate: Below (treatment-emergent nongraded abnormality): 6 (17) no. (%)
  Eosinophils: Above (treatment-emergent nongraded abnormality): 7 (20) no. (%)
  Eosinophils: Below (treatment-emergent nongraded abnormality): 0 no. (%)
All, n=36
  Lymphocytes: Above (treatment-emergent nongraded abnormality): 6 (17) no. (%)
  Lymphocytes: Below (treatment-emergent nongraded abnormality): 0 no. (%)
All, n=37
  Alkaline phosphatase: Above (treatment-emergent nongraded abnormality): 2 (5) no. (%)
  Alkaline phosphatase: Below (treatment-emergent nongraded abnormality): 3 (8) no. (%)
  Chloride: Above (treatment-emergent nongraded abnormality): 5 (14) no. (%)
  Chloride: Below (treatment-emergent nongraded abnormality): 1 (3) no. (%)
  Erythrocytes: Above (treatment-emergent nongraded abnormality): 4 (11) no. (%)
  Erythrocytes: Below (treatment-emergent nongraded abnormality): 3 (8) no. (%)
  Leukocytes: Above (treatment-emergent nongraded abnormality): 6 (16) no. (%)
High (cohorts 1d,2c,3c), n=4
  Eosinophils/leukocytes: Above (treatment-emergent nongraded abnormality): 1 (25) no. (%)
  Eosinophils/leukocytes: Below (treatment-emergent nongraded abnormality): 0 no. (%)
  Lymphocytes/leukocytes: Above (treatment-emergent nongraded abnormality): 1 (25) no. (%)
  Lymphocytes/leukocytes: Below (treatment-emergent nongraded abnormality): 0 no. (%)
  Monocytes/leukocytes: Above (treatment-emergent nongraded abnormality): 0 no. (%)
  Monocytes/leukocytes: Below (treatment-emergent nongraded abnormality): 0 no. (%)
  Neutrophils/leukocytes: Above (treatment-emergent nongraded abnormality): 0 no. (%)
  Neutrophils/leukocytes: Below (treatment-emergent nongraded abnormality): 0 no. (%)
High (cohorts 1d,2c,3c), n=8
  Bicarbonate: Above (treatment-emergent nongraded abnormality): 0 no. (%)
  Bicarbonate: Below (treatment-emergent nongraded abnormality): 3 (38) no. (%)
  Eosinophils: Above (treatment-emergent nongraded abnormality): 0 no. (%)
  Eosinophils: Below (treatment-emergent nongraded abnormality): 0 no. (%)
High (cohorts 1d,2c,3c), n=9
  Alkaline phosphatase: Above (treatment-emergent nongraded abnormality): 0 no. (%)
  Alkaline phosphatase: Below (treatment-emergent nongraded abnormality): 0 no. (%)
  Chloride: Above (treatment-emergent nongraded abnormality): 0 no. (%)
  Chloride: Below (treatment-emergent nongraded abnormality): 0 no. (%)
  Erythrocytes: Above (treatment-emergent nongraded abnormality): 0 no. (%)
  Erythrocytes: Below (treatment-emergent nongraded abnormality): 1 (11) no. (%)
  Hemoglobin Grade 1 (treatment-emergent worst toxicity grade): 0 no. (%)
  Hemoglobin Grade 2 (treatment-emergent worst toxicity grade): 0 no. (%)
  Hyperkalemia Grade 1 (treatment-emergent worst toxicity grade): 1 (11) no. (%)
  Hyperkalemia Grade 2 (treatment-emergent worst toxicity grade): 1 (11) no. (%)
  Hypoglycemia Grade 1 (treatment-emergent worst toxicity grade): 3 (33) no. (%)
  Hyponatremia Grade 2 (treatment-emergent worst toxicity grade): 1 (11) no. (%)
  Leukocytes: Above (treatment-emergent nongraded abnormality): 3 (33) no. (%)
  Lymphocytes: Above (treatment-emergent nongraded abnormality): 1 (11) no. (%)
  Lymphocytes: Below (treatment-emergent nongraded abnormality): 0 no. (%)
  Urea: Above (treatment-emergent nongraded abnormality): 0 no. (%)
  Urea: Below (treatment-emergent nongraded abnormality): 0 no. (%)
Low (cohorts 1a,2a,3a), n=9
  Eosinophils/leukocytes: Above (treatment-emergent nongraded abnormality): 2 (22) no. (%)
  Eosinophils/leukocytes: Below (treatment-emergent nongraded abnormality): 0 no. (%)
  Lymphocytes/leukocytes: Above (treatment-emergent nongraded abnormality): 2 (22) no. (%)
  Lymphocytes/leukocytes: Below (treatment-emergent nongraded abnormality): 0 no. (%)
  Monocytes/leukocytes: Above (treatment-emergent nongraded abnormality): 2 (22) no. (%)
  Monocytes/leukocytes: Below (treatment-emergent nongraded abnormality): 2 (22) no. (%)
  Neutrophils/leukocytes: Above (treatment-emergent nongraded abnormality): 0 no. (%)
  Neutrophils/leukocytes: Below (treatment-emergent nongraded abnormality): 3 (33) no. (%)
  Urea: Above (treatment-emergent nongraded abnormality): 1 (11) no. (%)
  Urea: Below (treatment-emergent nongraded abnormality): 1 (11) no. (%)
Low (cohorts 1a,2a,3a), n=11
  Bicarbonate: Above (treatment-emergent nongraded abnormality): 1 (9) no. (%)
  Bicarbonate: Below (treatment-emergent nongraded abnormality): 0 no. (%)
Low (cohorts 1a,2a,3a), n=12
  Alkaline phosphatase: Above (treatment-emergent nongraded abnormality): 1 (8) no. (%)
  Alkaline phosphatase: Below (treatment-emergent nongraded abnormality): 0 no. (%)
  Chloride: Above (treatment-emergent nongraded abnormality): 1 (8) no. (%)
